Data on 18 molecules can be found in ChEMBL document CHEMBL4400550, “Designing Dual Inhibitors of Anaplastic Lymphoma Kinase (ALK) and Bromodomain-4 (BRD4) by Tuning Kinase Selectivity” (J Med Chem, 2019).

pIC50, pKd: −log10 of the molar value. ≈ marks a conversion by molar mass, not a printed value. Calls of active or inactive are those of the source. No cut-off for these calls is given here.

Series [1] addresses T1, ALK tyrosine kinase receptor (Homo sapiens, UniProt Q9UM73, F1174L). Description: Displacement of kinase tracer 236 from human N-terminal GST-tagged ALK F1174L mutant (1058 to 1620 residues) after 60 mins by LanthaScreen Eu--kinase binding assay. An outline of the steps: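 LanthaScreen Eu binding assay. Mix 5 nM ALK F1174L, 30 nM Kinase Tracer 236 and 2 nM Eu-anti-GST antibody in 50 mM HEPES pH 7.5, 10 mM MgCl2, 1 mM EGTA, 0.01% Brij-35, 1 mM DTT. Compound runs 0.5 nM–100 μM in 1% DMSO. Incubate 60 min at room temperature. Read the 665 nm acceptor/donor emission ratio; fit log(inhibitor) vs ratio with a variable-slope equation.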

In series [2] the target is T2, Bromodomain-containing protein 4 (Homo sapiens, UniProt O60885). Description: Binding affinity to BRD4 (unknown origin) by isothermal calorimetry.
For series [3], the target named is T2, Bromodomain-containing protein 4.
For series [4], the target named is T3, Serine/threonine-protein kinase PLK1 (Homo sapiens, UniProt P53350). Description: Inhibition of PLK1 (unknown origin) using Ser/Thr 16 as substrate after 60 mins by Z-LYTE activity assay.
The target of series [5] is T2, Bromodomain-containing protein 4. Description: Inhibition of full-length C-terminal NanoLuc-tagged BRD4 BD1 (unknown origin) expressed in human HEK293 cells after 2 hrs by NanoBRET target engagement assay. Format: cell-based.
The target of series [6] is T4, ALK tyrosine kinase receptor (Homo sapiens, UniProt Q9UM73). Description: Inhibition of full-length C-terminal NanoLuc-tagged ALK (unknown origin) expressed in human HEK293 cells after 2 hrs by NanoBRET target engagement assay. Type of series: cell-based.
Target sequence in this assay (Q9UM73 whole entry): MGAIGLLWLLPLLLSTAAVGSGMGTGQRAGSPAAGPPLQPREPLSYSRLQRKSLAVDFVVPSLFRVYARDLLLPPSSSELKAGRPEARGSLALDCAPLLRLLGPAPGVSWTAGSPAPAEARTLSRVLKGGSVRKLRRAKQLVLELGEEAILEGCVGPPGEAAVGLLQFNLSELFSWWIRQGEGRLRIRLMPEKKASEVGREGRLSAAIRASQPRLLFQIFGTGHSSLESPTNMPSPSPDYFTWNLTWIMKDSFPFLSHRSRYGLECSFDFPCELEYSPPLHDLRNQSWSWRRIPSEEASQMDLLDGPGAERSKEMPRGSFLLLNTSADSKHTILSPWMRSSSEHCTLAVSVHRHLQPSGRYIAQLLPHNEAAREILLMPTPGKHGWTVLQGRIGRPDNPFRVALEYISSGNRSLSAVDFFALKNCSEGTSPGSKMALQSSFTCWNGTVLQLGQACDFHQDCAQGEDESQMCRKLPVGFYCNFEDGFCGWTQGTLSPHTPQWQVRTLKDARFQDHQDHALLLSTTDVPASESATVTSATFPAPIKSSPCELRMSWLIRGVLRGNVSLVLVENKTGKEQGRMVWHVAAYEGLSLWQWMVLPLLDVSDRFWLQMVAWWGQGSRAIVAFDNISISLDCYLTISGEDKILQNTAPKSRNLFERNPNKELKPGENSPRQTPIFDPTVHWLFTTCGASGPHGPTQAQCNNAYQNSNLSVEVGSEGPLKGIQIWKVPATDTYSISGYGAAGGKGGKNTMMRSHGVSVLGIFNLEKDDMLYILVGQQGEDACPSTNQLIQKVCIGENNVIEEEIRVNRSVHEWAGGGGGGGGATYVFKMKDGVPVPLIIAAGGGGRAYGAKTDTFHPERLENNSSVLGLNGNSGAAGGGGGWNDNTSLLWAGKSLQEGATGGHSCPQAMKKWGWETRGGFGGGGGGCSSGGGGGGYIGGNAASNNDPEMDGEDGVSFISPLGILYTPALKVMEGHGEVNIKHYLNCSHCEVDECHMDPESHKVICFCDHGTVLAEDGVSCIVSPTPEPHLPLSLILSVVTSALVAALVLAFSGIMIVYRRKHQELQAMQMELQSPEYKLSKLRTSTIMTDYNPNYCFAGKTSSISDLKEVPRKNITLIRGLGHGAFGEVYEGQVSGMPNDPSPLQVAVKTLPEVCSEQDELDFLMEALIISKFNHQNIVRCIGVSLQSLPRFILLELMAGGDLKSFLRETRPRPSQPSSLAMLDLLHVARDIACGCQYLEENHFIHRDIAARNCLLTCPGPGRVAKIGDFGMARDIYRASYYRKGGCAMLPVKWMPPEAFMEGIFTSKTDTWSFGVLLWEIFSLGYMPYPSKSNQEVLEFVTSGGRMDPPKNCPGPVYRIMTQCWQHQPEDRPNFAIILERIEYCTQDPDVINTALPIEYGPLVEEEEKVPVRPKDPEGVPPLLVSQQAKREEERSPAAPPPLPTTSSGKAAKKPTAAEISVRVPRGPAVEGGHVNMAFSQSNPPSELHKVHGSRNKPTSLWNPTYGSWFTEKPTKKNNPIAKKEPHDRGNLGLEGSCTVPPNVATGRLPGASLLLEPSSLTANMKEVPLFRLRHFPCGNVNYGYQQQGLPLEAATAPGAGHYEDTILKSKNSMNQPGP
The target of series [7] is T3, Serine/threonine-protein kinase PLK1. Description: Inhibition of PLK1 (unknown origin) at 10 nM using Ser/Thr 16 as substrate after 60 mins by Z-LYTE activity assay. An outline of the steps: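 PLK-1 Z'-LYTE activity assay run externally through the SelectScreen kinase profiling service. Percentage inhibition is measured at 10 nM compound.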
For series [8], the target named is T5, Serine/threonine-protein kinase PLK3 (Homo sapiens, UniProt Q9H4B4). Description: Binding affinity to human PLK3 (42 to 334 residues) expressed in mammalian expression system assessed as unbound protein level at 1 uM by kinome scan-based assay. An outline of the steps: (§1)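 Single-point KINOMEscan (scanEDGE) competition binding at 1 μM compound. Read-out is %Ctrl, with DMSO set as 100%Ctrl; lower values mean stronger binding.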
Target sequence in this assay (Q9H4B4 whole entry, looked up, the tested form may be a part): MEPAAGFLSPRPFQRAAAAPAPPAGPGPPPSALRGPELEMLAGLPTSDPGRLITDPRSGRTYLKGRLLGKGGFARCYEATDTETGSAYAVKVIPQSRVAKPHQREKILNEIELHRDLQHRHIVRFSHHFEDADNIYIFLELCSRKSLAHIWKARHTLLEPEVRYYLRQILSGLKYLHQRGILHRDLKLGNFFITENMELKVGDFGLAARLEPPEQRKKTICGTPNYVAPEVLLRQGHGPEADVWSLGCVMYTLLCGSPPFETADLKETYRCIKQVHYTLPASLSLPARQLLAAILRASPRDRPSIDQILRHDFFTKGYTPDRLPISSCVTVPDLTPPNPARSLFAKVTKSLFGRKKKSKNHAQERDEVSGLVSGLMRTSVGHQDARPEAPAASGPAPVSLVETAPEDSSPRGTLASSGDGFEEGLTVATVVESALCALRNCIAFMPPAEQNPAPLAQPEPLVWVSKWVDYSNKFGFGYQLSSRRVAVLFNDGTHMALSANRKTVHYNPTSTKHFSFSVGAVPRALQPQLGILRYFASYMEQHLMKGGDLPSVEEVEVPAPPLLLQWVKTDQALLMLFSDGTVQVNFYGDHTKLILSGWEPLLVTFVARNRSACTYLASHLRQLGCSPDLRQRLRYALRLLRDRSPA

For series [9], the target named is T6, Insulin receptor (Homo sapiens, UniProt P06213). Description: Binding affinity to human INSR (997 to 1318 residues) expressed in mammalian expression system by kinome scan-based assay.
Series [10] has as its target T3, Serine/threonine-protein kinase PLK1. Description: Binding affinity to human PLK1 (33 to 325 residues) expressed in mammalian expression system assessed as unbound protein level at 1 uM by kinome scan-based assay. The gist of the method: as §1
Series [11] has as its target T5, Serine/threonine-protein kinase PLK3. Description: Binding affinity to human PLK3 (42 to 334 residues) expressed in mammalian expression system by kinome scan-based assay.
Target sequence in this assay (Q9H4B4 whole entry, the tested form may be a part): as the sequence (Q9H4B4 whole entry, looked up, the tested form may be a part) above
Series [12] addresses T3, Serine/threonine-protein kinase PLK1. Description: Binding affinity to human PLK1 (33 to 325 residues) expressed in mammalian expression system by kinome scan-based assay.
For series [13], the species on record is Homo sapiens. Description: Selectivity ratio of IC50 for PLK1 (unknown origin) to IC50 for human N-terminal GST-tagged ALK F1174L mutant (1058 to 1620 residues).
In series [14] the target is T1, ALK tyrosine kinase receptor. Description: Binding affinity to human ALK F1174L mutant (1088 to 1409 residues) expressed in mammalian expression system by kinome scan-based assay.
The target in series [15] is T4, ALK tyrosine kinase receptor. Description: Binding affinity to wild type human ALK (1088 to 1409 residues) expressed in mammalian expression system by kinome scan-based assay.
Target sequence in this assay (Q9UM73 whole entry): as the sequence (Q9UM73 whole entry) above
Series [16] concerns the target T6, Insulin receptor. Description: Binding affinity to human INSR (997 to 1318 residues) expressed in mammalian expression system assessed as unbound protein level at 1 uM by kinome scan-based assay. The gist of the method: as §1
For series [17], the target named is T1, ALK tyrosine kinase receptor. Description: Inhibition of ALK F1174L mutant auto-phosphorylation in human Kelly cells after 3 hrs by MSD assay. Format: cell-based.
In series [18] the target is T4, ALK tyrosine kinase receptor. Description: Binding affinity to wild type human ALK (1088 to 1409 residues) expressed in mammalian expression system assessed as unbound protein level at 1 uM by kinome scan-based assay. The gist of the method: as §1
Target sequence in this assay (Q9UM73 19-1620 limits assumed): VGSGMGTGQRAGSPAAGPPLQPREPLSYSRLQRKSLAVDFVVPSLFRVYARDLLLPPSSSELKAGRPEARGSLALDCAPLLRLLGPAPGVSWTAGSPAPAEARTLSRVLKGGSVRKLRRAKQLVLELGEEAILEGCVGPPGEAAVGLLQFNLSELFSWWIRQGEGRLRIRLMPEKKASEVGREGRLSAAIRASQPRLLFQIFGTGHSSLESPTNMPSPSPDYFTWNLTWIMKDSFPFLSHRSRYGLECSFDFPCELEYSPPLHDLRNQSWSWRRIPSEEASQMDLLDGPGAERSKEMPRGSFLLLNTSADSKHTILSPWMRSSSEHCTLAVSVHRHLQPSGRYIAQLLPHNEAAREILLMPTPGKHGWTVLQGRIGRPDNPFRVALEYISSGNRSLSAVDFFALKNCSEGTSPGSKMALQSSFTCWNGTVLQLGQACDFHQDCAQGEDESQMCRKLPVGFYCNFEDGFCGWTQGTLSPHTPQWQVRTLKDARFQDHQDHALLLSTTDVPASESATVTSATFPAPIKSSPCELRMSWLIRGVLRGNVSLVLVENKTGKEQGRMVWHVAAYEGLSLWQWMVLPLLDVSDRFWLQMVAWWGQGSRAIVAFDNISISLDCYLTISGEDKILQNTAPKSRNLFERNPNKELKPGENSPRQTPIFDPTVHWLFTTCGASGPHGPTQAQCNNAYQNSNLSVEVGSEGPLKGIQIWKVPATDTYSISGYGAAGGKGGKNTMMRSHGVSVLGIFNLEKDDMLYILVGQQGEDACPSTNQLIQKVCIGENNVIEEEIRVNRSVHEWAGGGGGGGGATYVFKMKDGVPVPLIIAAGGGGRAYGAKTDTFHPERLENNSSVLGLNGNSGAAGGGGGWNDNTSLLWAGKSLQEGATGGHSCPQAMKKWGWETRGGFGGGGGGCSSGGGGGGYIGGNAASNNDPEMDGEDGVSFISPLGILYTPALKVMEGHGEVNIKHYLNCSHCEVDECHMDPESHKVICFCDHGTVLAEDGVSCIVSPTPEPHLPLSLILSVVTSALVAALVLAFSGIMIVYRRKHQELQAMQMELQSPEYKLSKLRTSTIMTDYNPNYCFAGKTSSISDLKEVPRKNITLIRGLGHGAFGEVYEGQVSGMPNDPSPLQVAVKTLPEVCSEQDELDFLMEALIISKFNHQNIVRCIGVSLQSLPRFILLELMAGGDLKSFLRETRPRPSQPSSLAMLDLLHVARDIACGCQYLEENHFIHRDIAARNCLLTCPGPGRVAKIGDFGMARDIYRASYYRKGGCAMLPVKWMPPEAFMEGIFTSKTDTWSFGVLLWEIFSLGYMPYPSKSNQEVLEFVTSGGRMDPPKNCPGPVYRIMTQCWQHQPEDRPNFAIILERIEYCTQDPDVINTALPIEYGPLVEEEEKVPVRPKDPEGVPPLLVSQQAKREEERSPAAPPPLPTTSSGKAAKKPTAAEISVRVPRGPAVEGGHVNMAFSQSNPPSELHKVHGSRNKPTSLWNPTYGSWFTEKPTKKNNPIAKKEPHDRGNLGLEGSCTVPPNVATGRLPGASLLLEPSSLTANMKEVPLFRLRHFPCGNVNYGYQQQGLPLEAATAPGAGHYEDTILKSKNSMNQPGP
For series [19], the species on record is Homo sapiens. Description: Selectivity ratio of IC50 for PLK1 in human HeLa cells to IC50 for human N-terminal GST-tagged ALK F1174L mutant (1058 to 1620 residues). Format: cell-based.
A short description of series [20]: Solubility of the compound in phosphate buffer at pH 7.4 b HPLC analysis. Type of series: physicochemical. The gist of the method: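 Solubility measured by in-house HPLC method from phosphate buffer at pH 7.4.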
Series [21] can be described thus: Permeability of the compound at pH 7.4 by PAMPA. Format: ADME. Particulars: read-out: permeability.
The next series has as its system HeLa. Description: Induction of cell cycle arrest in human HeLa cells at 4 to 10 uM after 24 hrs by propidium iodide-staining based flow cytometry. Format: functional.
Series [22] in a line: Partition coefficient, log P of the compound. Type of series: physicochemical. Conditions: octanol/water.
Series [23] can be described thus: Lipophilicity, log D of the compound at pH 7.4. Type of series: physicochemical. Conditions: buffer.

T1 sequence (Q9UM73 19-1620 F1174L limits assumed): as the sequence (Q9UM73 19-1620 limits assumed) above, with F1156L counted along it
T3 sequence (P53350 whole entry): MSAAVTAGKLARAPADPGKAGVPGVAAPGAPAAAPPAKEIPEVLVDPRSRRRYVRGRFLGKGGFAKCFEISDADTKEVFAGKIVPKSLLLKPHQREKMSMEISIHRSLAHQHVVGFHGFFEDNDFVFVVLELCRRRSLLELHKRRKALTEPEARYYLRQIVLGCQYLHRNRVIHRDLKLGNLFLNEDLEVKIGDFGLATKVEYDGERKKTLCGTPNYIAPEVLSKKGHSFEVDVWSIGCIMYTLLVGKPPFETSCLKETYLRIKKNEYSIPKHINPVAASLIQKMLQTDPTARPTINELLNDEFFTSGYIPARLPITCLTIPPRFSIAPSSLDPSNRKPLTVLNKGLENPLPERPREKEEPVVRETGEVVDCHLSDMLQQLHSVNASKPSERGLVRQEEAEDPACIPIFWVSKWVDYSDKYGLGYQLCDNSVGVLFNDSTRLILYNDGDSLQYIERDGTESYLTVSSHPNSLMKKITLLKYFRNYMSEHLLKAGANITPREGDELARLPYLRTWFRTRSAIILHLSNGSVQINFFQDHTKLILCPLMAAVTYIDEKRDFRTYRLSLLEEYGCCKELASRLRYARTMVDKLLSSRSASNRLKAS

As for `CCOc1cc(C2CCN(C)CC2)ccc1Nc1ncc2c(n1)N(Cc1cccc(Cl)c1)[C@H](CC)C(=O)N2C`, the pIC50 was 6.68 in series [1] and 6.27 in [4]. Also, in series [2], the pKd is 6.89. In series [3], this molecule yielded a deltaTm of 6.2 K.
Take `CCOc1cc(C2CCN(C)CC2)ccc1Nc1ncc2c(n1)N(Cc1scnc1C)[C@H](CC)C(=O)N2C`: the pIC50 in series [1] is 6.43. The deltaTm in [3] was 4.6 K.
In the case of `CCOc1cc(C(=O)NC2CCN(C)CC2)ccc1Nc1ncc2c(n1)N(Cc1cccc(Br)c1)[C@H](CC)C(=O)N2C`, the negative-log IC50 (pIC50) is 6.31 in series [1] and 6.96 in series [4]. Moreover, the pKd in [2] is 7.14. For the same molecule, in [3], the deltaTm turned out to be 6.7 K.
In [1], `CCOc1cc(C2CCN(C)CC2)ccc1Nc1ncc2c(n1)N(Cc1ccc(Br)cc1)[C@H](CC)C(=O)N2C` had a pIC50 of 6.17. The molecule also came in with a deltaTm in series [3] of 5.8 K.
Regarding `CCOc1cc(C2CCN(C)CC2)ccc1Nc1ncc2c(n1)N(Cc1ccccc1)[C@H](CC)C(=O)N2C`, the pIC50 in [1] was 7.07; in [5] it was 6.27; in [4], 6.54; in [6], 5.79. Also, in series [2], the negative logarithm of the Kd (pKd) was 7.27. In series [3], this molecule yielded a deltaTm of 4.7 K.
Turning to `CCOc1cc(C2CCN(C)CC2)ccc1Nc1ncc2c(n1)N(Cc1ccc(C)s1)[C@H](CC)C(=O)N2C`, the negative logarithm of the IC50 (pIC50) in series [1] was 6.66. The same molecule gave a deltaTm in series [3] of 8.3 K.
`CCOc1cc(C(=O)NC2CCN(C)CC2)ccc1Nc1ncc2c(n1)N(C1CCCC1)CC(=O)N2C`: the pIC50 in series [1] was 6.28. The same molecule registered an inhibition in series [7] of 32%. For the same molecule, the deltaTm in [3] stood at 0.2 K.
In the case of `CCOc1cc(C2CCN(C)CC2)ccc1Nc1ncc2c(n1)N(Cc1cc(C)cs1)[C@H](CC)C(=O)N2C`, the Activity turned out to be 25% in series [8], 1% in series [10], 25% on Insulin receptor [16] and 7.1% in series [18]. Further, the pKd on Insulin receptor [9] is 6.72; in series [11], 6.80; in [12], 7.96; in series [14] it was 7.64; in series [15], 7.05; in series [2], 7.36. Besides, the pIC50 is 7.77 in [1]; 6.59 in series [5]; 5.82 in [17]; 6.90 in series [4]; 6.33 in series [6]. Besides, the Ratio IC50 in the series listed under Homo sapiens [13] is 7. Further, the Ratio in the series filed under Homo sapiens [19] was greater than 10. The same molecule gave a solubility in [20] of 90 µM (≈ 48.1 µg/mL). This molecule also registered a deltaTm in [3] of 7.1 K. Moreover, the Papp in series [21] was determined as 49 ×10⁻⁶ cm/s. The outcome in the series on HeLa was Active. Also, the logP in [22] is listed as 6.1. In series [23], this molecule registered a log distribution coefficient (logD) of 4.2.
Regarding `CC[C@@H]1C(=O)N(C)c2cnc(Nc3ccc(C(=O)NC4CCN(C)CC4)cc3OCC(C)C)nc2N1C1CCCC1`, the negative-log IC50 (pIC50) in series [1] is 5.77. In addition, in series [7], the inhibition came to 43%. Moreover, the negative logarithm of the Kd (pKd) in series [2] was 7.14. For the same molecule, in [3], the deltaTm was found to be 7.2 K.
Turning to `CCOc1cc(C(=O)NC2CCN(C)CC2)ccc1Nc1ncc2c(n1)N(C1CCCC1)[C@@H](CC)C(=O)N2C`, the pIC50 in series [1] was 5.47. For the same molecule, in [7], the inhibition stood at 19%. In addition, the deltaTm in series [3] is -0.2 K.
In series [1], `CCOc1cc(C2CCN(C)CC2)ccc1Nc1ncc2c(n1)N(Cc1ccccc1Br)[C@H](CC)C(=O)N2C` gave a pIC50 of 6.82. The deltaTm in [3] came to 2.9 K.
Consider `CCOc1cc(C2CCN(C)CC2)ccc1Nc1ncc2c(n1)N(Cc1cccc(Br)c1)[C@H](CC)C(=O)N2C`, for which the values for the negative-log IC50 (pIC50) in [1] and in series [4] were 6.54 and 6.27, respectively. In series [2], this molecule showed a pKd of 6.92. Besides, the deltaTm in series [3] turned out to be 5 K.
As to `CCOc1cc(C2CCN(C)CC2)ccc1Nc1ncc2c(n1)N(Cc1cccc(OC)c1)[C@H](CC)C(=O)N2C`, the pIC50 in [1] is 6.46. The molecule further returned a deltaTm in series [3] of 5.1 K.
Consider `CCOc1cc(C(=O)NC2CCN(C)CC2)ccc1Nc1ncc2c(n1)N(C1CCCC1)[C@H](CC)C(=O)N2C`, for which the pIC50 in series [1] was 6.42; in series [4], 7.92. Moreover, the pKd in [2] is 7.09. This molecule showed a deltaTm in series [3] of 6 K.
For `CCOc1cc(C2CCN(C)CC2)ccc1Nc1ncc2c(n1)N(Cc1sccc1C)[C@H](CC)C(=O)N2C`, the pIC50 in [1] was 7.20; in series [5], 6.51; in series [4] it was 7.17; in series [6], 5.99. Also, the pKd in series [2] is 7.20. Also, in series [3], the deltaTm worked out at 5.4 K.
In the case of `CCOc1cc(C2CCN(C)CC2)ccc1Nc1ncc2c(n1)N(Cc1cccc(C#N)c1)[C@H](CC)C(=O)N2C`, the negative-log IC50 (pIC50) in series [1] is 6.43; in [4] it was 5.74. Moreover, the pKd in series [2] is 7.11. The molecule also displayed a deltaTm in series [3] of 4.8 K.
On to `CC[C@@H]1C(=O)N(C)c2cnc(Nc3ccc(C4CCN(C)CC4)cc3OC)nc2N1C1CCCC1`, for which the pIC50 is 6.54 in [1] and 8.00 in [4]. Moreover, the negative logarithm of the Kd (pKd) in series [2] was 7.10. Besides, the deltaTm in [3] is 5.4 K.
Turning to `CCOc1cc(C(=O)NC2CCN(C)CC2)ccc1Nc1ncc2c(n1)N(Cc1ccccc1)[C@H](CC)C(=O)N2C`, the negative logarithm of the IC50 (pIC50) was 6.36 in [1] and 7.08 in [4]. The molecule also had a negative logarithm of the Kd (pKd) in series [2] of 7.16. In [3], the deltaTm came to 4.1 K.
